Here are results for three compounds from ChEMBL document CHEMBL1151222, “A new lariciresinol-type butyrolactone lignan derived from hydroxymatairesinol and its identification in spruce wood” (J Nat Prod, 2004).

SMILES strings stand for the structures.

What all share (set-up): dose 50 mg/kg, route oral
Holding throughout (conditions): in vivo

Series [1] has as its system Rattus norvegicus. Briefly: Metabolic stability in Sprague-Dawley rat assessed as conversion to hydroxymatairesinol level at 50 mg/kg, po after 48 hrs. Format: ADME, organism-based. The method, boiled down:
(§1)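 Five female Sprague-Dawley rats were kept on RM1 diet before and during the study. A knotwood-derived lignan preparation was given once by oral gavage in vehicle at 50 mg/kg, and individual urine was collected over 48 h. Urine was enzymatically hydrolysed, solid-phase extracted at pH 4.0 and analysed by negative-mode HPLC-ESI-MS/MS MRM. Pre-dose background was subtracted. Conversion is excreted molar amount per total administered molar amount, reported as mean ± SD.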

Series [2] has as its system Rattus norvegicus. Briefly: Metabolic stability in Sprague-Dawley rat assessed as urinary excretion of hydroxymatairesinol at 50 mg/kg, po after 48 hrs. Format: ADME, organism-based, Urine. The method, boiled down: (§2)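 Five female Sprague-Dawley rats on RM1 diet received a single oral gavage of the lignan preparation in vehicle at 50 mg/kg. Individual 48 h urine was hydrolysed enzymatically, solid-phase extracted at pH 4.0 and measured by negative-ion HPLC-MS/MS MRM against calibration curves in spiked blank rat urine. Background was subtracted. Excretion is excreted molar amount per administered molar amount of that same component, reported as mean ± SD.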

Series [3] relates to Rattus norvegicus. Kind of series: Metabolic stability in Sprague-Dawley rat assessed as conversion to isohydroxymatairesinol level at 50 mg/kg, po after 48 hrs. The series is classed as ADME, organism-based. The method, boiled down:
as §1

For series [4], the system named is Rattus norvegicus. Briefly: Metabolic stability in Sprague-Dawley rat assessed as urinary excretion of isohydroxymatairesinol at 50 mg/kg, po after 48 hrs. Format: ADME, organism-based, Urine. The method, boiled down:
as §2

Series [5] has as its system Rattus norvegicus. Kind of series: Metabolic stability in Sprague-Dawley rat assessed as urinary excretion of allo-hydroxymatairesinol at 50 mg/kg, po after 48 hrs. Format: ADME, organism-based, Urine. In short, it runs like this:
as §2

The subject of series [6] is Rattus norvegicus. Kind of series: Metabolic stability in Sprague-Dawley rat assessed as conversion to allo-hydroxymatairesinol level at 50 mg/kg, po after 48 hrs. The series is classed as ADME, organism-based. The method, boiled down: as §1

For the compound `COc1cc(C[C@H]2C(=O)OC[C@@H]2[C@H](O)c2ccc(O)c(OC)c2)ccc1O` [HYDROXYMATAIRESINOL], the Activity turned out to be 1100 nmol in series [1] and 6% in series [2].

As for `COc1cc(C[C@H]2C(=O)O[C@H](c3ccc(O)c(OC)c3)[C@H]2CO)ccc1O` [ISOHYDROXYMATAIRESINOL], the Activity came out at 39 nmol in series [3] and 5.9% in series [4].

For the compound `COc1cc(C[C@H]2C(=O)OC[C@@H]2[C@@H](O)c2ccc(O)c(OC)c2)ccc1O`, the Activity was determined as 14.3% in series [5] and 1400 nmol in series [6].
